Experimental data from different studies.
Protocols differ between the studies behind these lines.
Cell line: MCF7
Read-out: cell growth or viability

SMILES	method	time	IC50
CSc1nc(/N=C/c2cc(C)ccc2O)n(-c2ccc(C(=O)O)cc2)n1	MTT		23.9 µM
COc1cccc2c1C(=O)c1c(O)c3c(c(O)c1C2=O)C[C@@](O)(C(=O)CO)C[C@@H]3O[C@H]1C[C@H](N)[C@H](O)[C@H](C)O1	MTT	72 h	0.74 µM
CC(=O)O[C@H]1C(=O)[C@@]2(C)[C@H]([C@H](OC(=O)c3ccccc3)[C@]3(O)C[C@H](OC(=O)[C@H](O)[C@@H](NC(=O)c4ccccc4)c4ccccc4)C(C)=C1C3(C)C)[C@]1(OC(C)=O)CO[C@@H]1C[C@@H]2O		72 h	0.011 µM
Cc1ccc2nc(-c3ccc(F)cc3)[nH]c2c1	MTT	48 h	38.6 µM
CN1CCN(C/C=N/NC(=O)Nc2cc3c(Nc4ccc(F)c(Cl)c4)ncnc3cc2O[C@H]2CCOC2)CC1	MTT	72 h	2.04 µM
Oc1c(I)cc(I)c2cccnc12	MTT	48 h	75.1 µM
CCN(CC)C(=S)NC(=O)c1ccc2ccccc2c1		48 h	4.72 µM
O=C(N/N=C/CN1CCCC1)Nc1cc2c(Nc3ccc(F)c(Cl)c3)ncnc2cc1O[C@H]1CCOC1	MTT	72 h	3.12 µM
CSc1nc(/N=C/c2cc([N+](=O)[O-])ccc2O)n(-c2ccc(C(=O)O)cc2)n1	MTT		20 µM
CC1CCC(OCn2c[n+](Cc3ccccc3)c3ccccc32)CC1 (stereo not drawn)	MTT	72 h	27 µM
O=C(/C=C/c1ccc(O)c(O)c1)O[C@@H]1C[C@](O)(C(=O)O)C[C@@H](O)[C@H]1O	WST-1	48 h	9.5 µM
Cc1ccc2nc(-c3cccc([N+](=O)[O-])c3)[nH]c2c1	MTT	48 h	19.2 µM
COc1ccc(-c2ccc3ncnc(Nc4cccc(C(F)(F)F)c4)c3c2)cc1	MTT	24 h	11.7 µM
c1cc2c(cc1CNCC1CCNCC1)OCO2	MTT	72 h	> 100 µM
Oc1ccccc1-c1ccc2ncnc(Nc3cccc(C(F)(F)F)c3)c2c1	MTT	24 h	7.13 µM
O=c1ccn(Cc2cn(-c3c4ccccc4nc4ccccc34)nn2)c(=O)[nH]1	MTT		10.9 µM
CC1(C)[C@@H](O)CC[C@]2(C)[C@H]3C(=O)C=C4[C@@H]5C[C@@](C)(C(=O)O)CC[C@]5(C)CC[C@@]4(C)[C@]3(C)CC[C@@H]12	MTT	48 h	> 100 µM
Cc1ccc2nc(-c3ccc(N(C)C)cc3)[nH]c2c1	MTT	48 h	47.7 µM
O=S(=O)(NN=Cc1cn(CCN2CCOCC2)c2ccccc12)c1ccccc1	MTT	48 h	73.2 µM
O=C(N/N=C/CN1CCCCC1)Nc1cc2c(Nc3ccc(F)c(Cl)c3)ncnc2cc1O[C@H]1CCOC1	MTT	72 h	1.53 µM
Cc1nc(Nc2ncc(C(=O)Nc3c(C)cccc3Cl)s2)cc(N2CCN(CCO)CC2)n1	MTT	48 h	7.99 µM
O=C(/N=c1\scc(-c2ccccc2)n1C1CCCCC1)c1ccc2ccccc2c1		48 h	17.3 µM
Cc1occc(=O)c1[O-].[Cl-].[W+4].c1cc[cH-]c1.c1cc[cH-]c1	MTT		330 µM
Oc1cccc(-c2ccc3ncnc(Nc4cccc(C(F)(F)F)c4)c3c2)c1	MTT	24 h	18.1 µM

SMILES	method	time	IC50
CCNC(=S)NC(=O)c1ccc2ccccc2c1		48 h	6.26 µM
O=S(=O)(NN=Cc1cn(CCN2CCOCC2)c2ccccc12)c1ccc(F)cc1	MTT	48 h	32.6 µM
CCOc1ccc(-c2nc3ccc(C)cc3[nH]2)cc1	MTT	48 h	> 100 µM
COc1cc2ncnc(Nc3ccc(F)c(Cl)c3)c2cc1NC(=O)N/N=C/CN1CCCCC1	MTT	72 h	6.42 µM
CSc1ccc(-c2nc3ccccc3[nH]2)cc1	MTT	48 h	33.2 µM
O=C(O)c1ccc(-n2nc(Oc3ccccc3)nc2/N=C/c2cc([N+](=O)[O-])ccc2O)cc1	MTT		21.6 µM
Cc1ccc2nc(-c3cccc(O)c3)[nH]c2c1	MTT	48 h	> 100 µM
COc1ccc(-c2csc(Nc3ccc4c(O)ncnc4c3)n2)cc1	MTT		9.75 µM
CC/C(=C(/c1ccc(OCCNC)cc1)c1ccc(B2OC(C)(C)C(C)(C)O2)cc1)c1ccccc1		5 days	0.708 µM
CS(=O)(=O)c1ccc(-n2cc(/C=N/N=c3\[nH]c(-c4ccc([N+](=O)[O-])cc4)cs3)c(-c3ccc(Br)cc3)n2)cc1	MTT	48 h	35.7 µM
COc1ccc(Nc2nc(-n3nc(C)cc3C)nc(-n3nc(C)cc3C)n2)cc1	MTT	72 h	12 µM
O=C1Nc2c(C(F)(F)F)cccc2[C@@]1(c1ccc(O)cc1)N1CCC(F)(F)C1	resazurin	72 h	0.022 µM
COc1cc2ncnc(Nc3ccc(F)c(Cl)c3)c2cc1NC(=O)N/N=C/c1cccn1CCCN1CCN(C)CC1	MTT	72 h	2.43 µM
O=C(NC(=S)NCc1ccc(CNC(=S)NC(=O)c2ccc3ccccc3c2)cc1)c1ccc2ccccc2c1		48 h	1.19 µM
c1ccc(-c2ccccn2)nc1	MTT	48 h	> 50 µM
C#Cc1cccc(Nc2ncnc3cc(OCCOC)c(OCCOC)cc23)c1	MTT		3.16 µM
O=Cc1ccc(CO)o1	WST-1	48 h	46.2 µM
C=C1C(=O)[C@]2(OC)C(=O)O[C@@]34C[C@H](C)C(C(=O)O)=C[C@@H]3CCC[C@@H](C)C[C@@H](C)[C@H]1O[C@H]24	ATP luminescence		21 µM
Cc1ccc2nc(-c3ccc(Cl)cc3Cl)[nH]c2c1	MTT	48 h	57.2 µM
CC(=O)CC(=O)[c-]1cccc1.[Fe+2].c1cc[cH-]c1	MTT	96 h	54 µM
COc1cc2ncnc(Nc3ccc(F)c(Cl)c3)c2cc1NC(=O)N/N=C/c1cccn1CCCN1CCCC1	MTT	72 h	1.33 µM
Cc1ccc2nc(-c3ccc(Cl)cc3)[nH]c2c1	MTT	48 h	25.6 µM
COc1cc2ncnc(Nc3ccc(F)c(Cl)c3)c2cc1NC(=O)N/N=C/c1cccn1CCN(C)C	MTT	72 h	3.21 µM
COc1cccc(C(=O)O[C@@H]2CN3Cc4c(cc5c(c4OC)OCO5)[C@@]24C=C[C@H](OC)C[C@@H]34)c1	WST-1		> 10 µM
